Laboratory results reported in ChEMBL document CHEMBL5303300, “EUbOPEN Chemogenomics Library - Multiplex” (2023).
Several values for one entry are separate records, joined by “and”; a condition that tells them apart may be missing. Identical values can stand only once.

Key:
U2OS = assay: Multiplex assay against U2OS; type: toxicity, cell-based; conditions: human, number of replicates 2
Outline: (§1)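 Per cents of healthy-nucleus cells form the tubulin, mitochondrial-mass and membrane-permeability phenotype values. Live cells were stained at seeding with Hoechst33342, BioTracker Green Microtubule Cytoskeleton Dye, MitoTracker Red and Annexin V Alexa Fluor 680. After compound addition they were imaged on a CQ1 microscope at 37°C and 5% CO2, and CellPathfinder machine-learning gating split them into Hoechst high-intensity objects or normal cells, normal cells into healthy, pyknosed or fragmented nuclei, and pyknosed cells into mitotic or apoptotic.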

Fibroblast = assay: Multiplex assay against human fibroblast; type: toxicity, cell-based; conditions: number of replicates 2; outline: as §1
[1] = 12 h, 1 µM, compound concentration 1 uM
[2] = 12 h, 10 µM, compound concentration 10 uM
[3] = 24 h, 1 µM, compound concentration 1 uM
[4] = 24 h, 10 µM, compound concentration 10 uM
[5] = 48 h, 1 µM, compound concentration 1 uM
[6] = 48 h, 10 µM, compound concentration 10 uM

O=C(Nc1ccc(Cl)c(-c2ccccn2)c1)c1cccc(COc2ccc(Br)cc2CNCCO)c1.O=CO
Population Apoptotic (%) (U2OS; [1]): 71% and 88% | Population Fragmented Nuclei (%) (U2OS; [1]): 11% and 3% | Population Healthy Nuclei (%) (U2OS; [1]): 62% and 75% | Population Hoechst High Intensity Objects (%) (U2OS; [1]): 0% | Population Membrane Permeable-Phenotype (%) (U2OS; [1]): 47% and 48% | Population Mitochondria Different-Phenotype (%) (U2OS; [1]): 23% and 66% | Population Mitotic Cells (%) (U2OS; [1]): 28% and 11% | Population Normal (%) (U2OS; [1]): 100% | Population Pyknosed Nuclei (%) (U2OS; [1]): 25% and 20% | Population Tubulin-Different-Phenotype (%) (U2OS; [1]): 82% and 87% | Population Apoptotic (%) (U2OS; [2]): 75% and 64% | Population Healthy Nuclei (%) (U2OS; [2]): 44% and 72% | Population Hoechst High Intensity Objects (%) (U2OS; [2]): 0% | Population Membrane Permeable-Phenotype (%) (U2OS; [2]): 62% and 32% | Population Mitochondria Different-Phenotype (%) (U2OS; [2]): 62% and 57% | Population Mitotic Cells (%) (U2OS; [2]): 25% and 36% | Population Normal (%) (U2OS; [2]): 100% | Population Pyknosed Nuclei (%) (U2OS; [2]): 11% and 16% | Population Tubulin-Different-Phenotype (%) (U2OS; [2]): 100% and 93% | Population Apoptotic (%) (U2OS; [3]): 69% and 82% | Population Healthy Nuclei (%) (U2OS; [3]): 48% and 76% | Population Hoechst High Intensity Objects (%) (U2OS; [3]): 0% | Population Membrane Permeable-Phenotype (%) (U2OS; [3]): 31% and 45% | Population Mitochondria Different-Phenotype (%) (U2OS; [3]): 57% and 69% | Population Mitotic Cells (%) (U2OS; [3]): 30% and 17% | Population Normal (%) (U2OS; [3]): 100% and 99% | Population Pyknosed Nuclei (%) (U2OS; [3]): 33% and 20% | Population Tubulin-Different-Phenotype (%) (U2OS; [3]): 100% and 84% | Population Apoptotic (%) (U2OS; [4]): 100% and 71% | Population Healthy Nuclei (%) (U2OS; [4]): 51% and 63% | Population Hoechst High Intensity Objects (%) (U2OS; [4]): 0% | Population Membrane Permeable-Phenotype (%) (U2OS; [4]): 82% and 75% | Population Mitochondria Different-Phenotype (%) (U2OS; [4]): 82% and 72% | Population Normal (%) (U2OS; [4]): 100% | Population Pyknosed Nuclei (%) (U2OS; [4]): 15% and 28% | Population Tubulin-Different-Phenotype (%) (U2OS; [4]): 100% and 98% | Population Apoptotic (%) (U2OS; [5]): 69% and 89% | Population Healthy Nuclei (%) (U2OS; [5]): 52% and 66% | Population Hoechst High Intensity Objects (%) (U2OS; [5]): 2% and 0% | Population Membrane Permeable-Phenotype (%) (U2OS; [5]): 40% and 46% | Population Mitochondria Different-Phenotype (%) (U2OS; [5]): 52% and 59% | Population Mitotic Cells (%) (U2OS; [5]): 30% and 10% | Population Normal (%) (U2OS; [5]): 97% and 100% | Population Pyknosed Nuclei (%) (U2OS; [5]): 27% and 30% | Population Tubulin-Different-Phenotype (%) (U2OS; [5]): 92% and 65% | Population Apoptotic (%) (U2OS; [6]): 94% and 90% | Population Healthy Nuclei (%) (U2OS; [6]): 15% and 28% | Population Hoechst High Intensity Objects (%) (U2OS; [6]): 2% and 1% | Population Membrane Permeable-Phenotype (%) (U2OS; [6]): 100% and 80% | Population Mitochondria Different-Phenotype (%) (U2OS; [6]): 66% and 72% | Population Mitotic Cells (%) (U2OS; [6]): 5% and 9% | Population Normal (%) (U2OS; [6]): 97% and 98% | Population Pyknosed Nuclei (%) (U2OS; [6]): 44% and 62% | Population Tubulin-Different-Phenotype (%) (U2OS; [6]): 100% and 97% | Population Apoptotic (%) (Fibroblast; [1]): 41% and 58% | Population Fragmented Nuclei (%) (Fibroblast; [1]): 4% and 14% | Population Healthy Nuclei (%) (Fibroblast; [1]): 72% and 56% | Population Hoechst High Intensity Objects (%) (Fibroblast; [1]): 0% and 1% | Population Membrane Permeable-Phenotype (%) (Fibroblast; [1]): 10% and 13% | Population Mitochondria Different-Phenotype (%) (Fibroblast; [1]): 1% and 6% | Population Mitotic Cells (%) (Fibroblast; [1]): 58% and 41% | Population Normal (%) (Fibroblast; [1]): 100% and 98% | Population Pyknosed Nuclei (%) (Fibroblast; [1]): 23% and 28% | Population Tubulin-Different-Phenotype (%) (Fibroblast; [1]): 71% and 68% | Total Cell Count (Fibroblast; [1]): 208 and 161 | Population Apoptotic (%) (Fibroblast; [2]): 46% and 42% | Population Fragmented Nuclei (%) (Fibroblast; [2]): 15% and 17% | Population Healthy Nuclei (%) (Fibroblast; [2]): 58% | Population Hoechst High Intensity Objects (%) (Fibroblast; [2]): 0% | Population Membrane Permeable-Phenotype (%) (Fibroblast; [2]): 21% and 16% | Population Mitochondria Different-Phenotype (%) (Fibroblast; [2]): 6% and 14% | Population Mitotic Cells (%) (Fibroblast; [2]): 53% and 57% | Population Normal (%) (Fibroblast; [2]): 100% and 99% | Population Pyknosed Nuclei (%) (Fibroblast; [2]): 25% and 24% | Population Tubulin-Different-Phenotype (%) (Fibroblast; [2]): 83% and 85% | Total Cell Count (Fibroblast; [2]): 318 and 361 | Population Apoptotic (%) (Fibroblast; [3]): 55% and 63% | Population Fragmented Nuclei (%) (Fibroblast; [3]): 9% and 11% | Population Healthy Nuclei (%) (Fibroblast; [3]): 69% and 58% | Population Hoechst High Intensity Objects (%) (Fibroblast; [3]): 0% | Population Membrane Permeable-Phenotype (%) (Fibroblast; [3]): 6% and 5% | Population Mitochondria Different-Phenotype (%) (Fibroblast; [3]): 5% and 8% | Population Mitotic Cells (%) (Fibroblast; [3]): 44% and 36% | Population Normal (%) (Fibroblast; [3]): 99% and 100% | Population Pyknosed Nuclei (%) (Fibroblast; [3]): 21% and 30% | Population Tubulin-Different-Phenotype (%) (Fibroblast; [3]): 59% and 61% | Total Cell Count (Fibroblast; [3]): 224 and 146 | Population Apoptotic (%) (Fibroblast; [4]): 76% and 81% | Population Fragmented Nuclei (%) (Fibroblast; [4]): 10% and 6% | Population Healthy Nuclei (%) (Fibroblast; [4]): 40% and 46% | Population Hoechst High Intensity Objects (%) (Fibroblast; [4]): 0% and 1% | Population Mitochondria Different-Phenotype (%) (Fibroblast; [4]): 40% and 50%
